Shown are actives, neighbours in structure and some others; about 0.93% of the full set was active somewhere.
JNK3 blocker = JNK3 kinase activity inhibitors, primary screen, biochemical, human, purified enzyme. Mitogen-activated protein kinase 10 (Homo sapiens), P53779. hit rate 0.61% among 60,000. inhibition, % at 8 µM. HTS; in the data active = inhibition above about 17%
MMP-13 inhibitor = human MMP13 inhibitors, primary screen, biochemical, FRET peptide cleavage; MMP-13 fTHP FRET cleavage, Mca fluorescence; inhibition, % at 4 µM; hit rate 0.07% among 65,000;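 active = inhibition above the mean of compound-free control plate wells plus 3 SD, cut at about 14% in these data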
HEK293 NFkB inh = inhibitors of PMA/ionomycin-induced NF-kB reporter, primary screen, antigen receptor NF-kB inhibitor project, cell-based, HEK-293 luciferase reporter, luminescence; inhibition, % at 3 µM; HEK-293 NF-kB luciferase reporter; AID 465, 2006; hit rate 0.21% among 62,000;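 active = inhibition above the mean of all tested compounds plus 3 SD, cut at about 40% in these data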
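Signal: luciferase luminescence; Material: HEK-293 cells with stable firefly luciferase reporter driven by four HIV NF-kB elements; Probe or stimulus: PMA with ionomycin; Replication: tested once; Times: 1 h compound pretreatment, then 16 h stimulation at 37 °C, 5% CO2; Benchmarks: DMSO and 10 µM reference inhibitor; Evaluation: per-plate % inhibition versus controls.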
HePTP inh = inhibitors of human HePTP phosphatase, primary screen, biochemical, absorbance, leukemia target; Tyrosine-protein phosphatase non-receptor type 7 (Homo sapiens), P35236; recombinant HePTP phosphatase activity, OD absorbance; inhibition, % at 20 µM; hit rate 0.64% among 110,000; AID 521, 2006; in the data active = inhibition above about 50%
Target sequence (P35236 whole entry, looked up): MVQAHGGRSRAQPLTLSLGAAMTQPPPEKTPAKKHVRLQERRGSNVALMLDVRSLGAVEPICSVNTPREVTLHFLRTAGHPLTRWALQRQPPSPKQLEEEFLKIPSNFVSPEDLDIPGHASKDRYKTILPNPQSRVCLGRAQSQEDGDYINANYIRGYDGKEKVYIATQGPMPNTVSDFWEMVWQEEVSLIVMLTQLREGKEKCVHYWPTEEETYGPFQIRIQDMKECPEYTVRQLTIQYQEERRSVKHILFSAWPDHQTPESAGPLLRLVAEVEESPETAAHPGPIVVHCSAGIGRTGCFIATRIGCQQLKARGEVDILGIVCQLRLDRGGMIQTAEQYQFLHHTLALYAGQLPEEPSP
A number is an active result; i = inactive; nt = not tested or not shown; ! = not confirmed by another sample.

SMILES | JNK3 blocker | MMP-13 inhibitor | HEK293 NFkB inh | HePTP inh
Cc1c(Cl)cccc1N=C1NC(=O)/C(=C/c2ccc(-c3ccccc3C(=O)O)o2)S1 | nt | nt | nt | 98
CC(=O)NC1=NC(=O)/C(=C\c2ccccc2Cl)S1 | nt | nt | nt | i
CC(=O)Nc1ccc(NS(=O)(=O)c2cccc3c2C(=O)c2ccccc2C3=O)cc1 | nt | nt | nt | 102
CC(C)OC1=C(Cl)C(=O)c2ccccc2C1=O | nt | nt | nt | i
O=C(O)c1ccc(Cl)c(-c2ccc(/C=N\Nc3ccc([N+](=O)[O-])cn3)o2)c1 | nt | nt | nt | 54
COc1ccc(/C(O)=C2\C(=O)C(=O)N(CCc3ccccc3)C2c2ccc(C)cc2)cc1 (centres undefined) | nt | nt | nt | i
Cc1ccc(C)n1-c1cccc(C(=O)O)c1 | i | i | i | nt
Cc1ccc(S(=O)(=O)N2CCN(S(C)(=O)=O)C2C(C)C)cc1 (centres undefined) | nt | nt | nt | 96
COc1ccc(N(CC(=O)NCC2CCCO2)S(=O)(=O)c2ccccc2)cc1 (centres undefined) | nt | nt | nt | i
COc1ccc(CC(=O)Nc2cccc(NC(=O)Cc3ccc(OC)cc3)c2)cc1 | nt | nt | nt | i
COc1ccccc1C=C1C(=O)NC(=S)N(c2ccccc2F)C1=O | nt | nt | nt | i
Cc1cc(C)c2nc3s/c(=C\c4ccc(-c5ccc(Cl)c(C(=O)O)c5)o4)c(=O)n3c2c1 | nt | nt | nt | 90
O=C(NCc1cccs1)c1cnn2c1NC(c1ccc(Br)cc1)CC2C(F)(F)F (centres undefined) | nt | nt | nt | i
C=C(Br)Cn1c(CCC)nc2ccccc21 | i | i | i | 102!
O=C(Nc1nnc(-c2ccco2)s1)c1ccccc1I | nt | nt | nt | i
O=C(/C=C/c1ccc(Cl)cc1Cl)Nc1c(F)c(F)c(F)c(F)c1F | nt | nt | nt | i
O=C(CN(c1ccccc1)S(=O)(=O)c1ccccc1)NCc1ccccn1 | nt | nt | nt | i
COc1ccccc1CCNC(=O)c1cnn2c(C(F)F)cc(C)nc12 | i | i | i | i
O=C1NC(=O)N(c2ccc(Cl)cc2)C(=O)/C1=C/c1ccc(I)o1 | nt | nt | nt | 96
O=C(O)c1ccccc1N=Nc1cc(-c2ccccc2)oc1O | nt | nt | nt | 101
CCOC(=O)C1=C(O)/C(=C/c2ccc(O)cc2)SC1=Nc1ccc(Cl)cc1 | nt | nt | nt | i
CC1=C(C(=O)Nc2ccccc2)C(c2cccc(Br)c2)NC(=O)N1 (centres undefined) | nt | nt | nt | i
N#Cc1c(C(F)(F)F)cc(-c2cccs2)nc1SCC(=O)Nc1ccc(S(N)(=O)=O)cc1 | nt | nt | nt | 73
COC(=O)c1ccc(C(=O)OC)c(NC(=O)COc2cc(C)ccc2C(C)C)c1 | nt | nt | nt | i
O=C(C[n+]1ccc(C(=O)NCc2ccccc2)cc1)c1ccc(-c2ccccc2)cc1 | nt | nt | nt | i
SMILES | JNK3 blocker | MMP-13 inhibitor | HEK293 NFkB inh | HePTP inh
Cc1nn(-c2ccccc2)c2sc(C(=O)N3CCCCC3)cc12 | i | i | i | i
O=C(C(Sc1ccccc1)c1ccccc1)N1CCCC1 (centres undefined) | nt | nt | nt | 102
Cc1ccc(-n2[nH]c(=O)c(/C=C3\C=Nc4ccccc43)c2O)cc1Cl | nt | nt | nt | i
O=C1NC(=S)N(c2ccccc2F)C(=O)/C1=C/c1ccc(OCc2cccc(C(=O)O)c2)cc1 | nt | nt | nt | 102
Cc1cc(NC(=O)CSC2=Nc3ccccc3C3=NC(Cc4ccccc4)C(=O)N23)n[nH]1 (centres undefined) | 36 | i | i | i
O=C1NC(=S)N(c2ccccc2)C(=O)/C1=C/c1ccc(OCc2ccc(Cl)cc2)cc1 | nt | nt | nt | i
NNc1ccc(/C=C/c2ccc(NN)cc2S(=O)(=O)O)c(S(=O)(=O)O)c1 | nt | nt | nt | 94
COc1ccc(OC)c(/C=C2/C=C(c3ccccc3)OC2=O)c1 | nt | nt | nt | i
O=[N+]([O-])c1ccc(N=Cc2cc(I)cc(I)c2O)c(O)c1 | nt | nt | nt | 76
CC(O)Cn1c2ccc(Cl)cc2c2cc(Cl)ccc21 (centres undefined) | nt | nt | nt | i
O=C1OC(c2ccc(Cl)cc2)=C/C1=C\c1ccco1 | nt | nt | nt | 51
CCCOc1cccc(C(=O)Nc2nc(-c3ccc(F)cc3F)cs2)c1 | nt | nt | nt | 95

Source: PubChem BioAssay
